Experimental data taken from ChEMBL document CHEMBL4706706, “Structure-activity relationship and mechanistic studies for a series of cinnamyl hydroxamate histone deacetylase inhibitors” (Bioorg Med Chem, 2021).

Tests used:
[1] = biological target: T1, Protein deacetylase HDAC6 (Homo sapiens, UniProt Q9UBN7); test: Inhibition of recombinant human full-length N-terminal GST-tagged HDAC6 (1 to 1215 residues) expressed in baculovirus infected Sf9 insect cells using RHKK(Ac)AMC as substrate preincubated for 5 to 10 mins followed by substrate addition and measured after 2 hrs by fluorescence assay
T1 sequence (Q9UBN7 whole entry): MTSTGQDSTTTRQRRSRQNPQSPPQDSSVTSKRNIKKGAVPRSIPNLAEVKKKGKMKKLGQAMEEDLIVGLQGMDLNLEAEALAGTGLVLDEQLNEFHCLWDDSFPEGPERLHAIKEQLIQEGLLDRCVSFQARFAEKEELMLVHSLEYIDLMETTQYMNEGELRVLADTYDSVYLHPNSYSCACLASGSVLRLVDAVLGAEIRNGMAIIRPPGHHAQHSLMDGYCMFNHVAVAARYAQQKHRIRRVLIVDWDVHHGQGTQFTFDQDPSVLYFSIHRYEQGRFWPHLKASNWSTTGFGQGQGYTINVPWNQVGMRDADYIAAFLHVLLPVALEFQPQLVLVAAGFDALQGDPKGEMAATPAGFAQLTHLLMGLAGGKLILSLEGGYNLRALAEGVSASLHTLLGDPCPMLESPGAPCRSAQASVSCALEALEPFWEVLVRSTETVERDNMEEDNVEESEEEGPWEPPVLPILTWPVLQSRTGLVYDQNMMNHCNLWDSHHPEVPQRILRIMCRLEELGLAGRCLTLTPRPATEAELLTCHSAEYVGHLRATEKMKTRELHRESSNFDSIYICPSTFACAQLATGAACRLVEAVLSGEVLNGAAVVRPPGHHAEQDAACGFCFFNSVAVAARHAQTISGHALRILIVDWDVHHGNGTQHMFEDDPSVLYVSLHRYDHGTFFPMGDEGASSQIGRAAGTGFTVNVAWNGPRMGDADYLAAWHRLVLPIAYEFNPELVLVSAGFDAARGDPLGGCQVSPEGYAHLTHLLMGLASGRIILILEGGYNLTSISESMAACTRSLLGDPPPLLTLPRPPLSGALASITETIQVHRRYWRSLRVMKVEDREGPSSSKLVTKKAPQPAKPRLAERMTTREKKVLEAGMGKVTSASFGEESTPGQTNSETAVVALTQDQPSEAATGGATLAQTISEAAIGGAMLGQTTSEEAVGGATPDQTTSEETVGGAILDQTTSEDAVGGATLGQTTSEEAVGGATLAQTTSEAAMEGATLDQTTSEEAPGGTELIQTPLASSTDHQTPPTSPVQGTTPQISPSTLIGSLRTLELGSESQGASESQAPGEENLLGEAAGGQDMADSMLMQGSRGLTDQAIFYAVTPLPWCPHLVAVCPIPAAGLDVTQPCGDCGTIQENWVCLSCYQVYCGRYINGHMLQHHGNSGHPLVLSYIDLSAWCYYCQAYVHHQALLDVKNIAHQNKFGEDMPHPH

[2] = biological target: Histone deacetylase (Homo sapiens) (UniProt Q13547+O15379+Q9UBN7+Q92769+Q9UQL6+Q8WUI4+Q9BY41+Q96DB2+P56524+Q9UKV0+Q969S8); test: Inhibition of HDAC in human HeLa cell nuclear extracts at 100 uM relative to control; format: subcellular; conditions: Nucleus
Outline: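 Total HDAC activity measured with HeLa nuclear extract as enzyme source; single dose of 100 µM run in duplicate.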

[3] = organism: Homo sapiens; test: Selectivity index, ratio of IC50 for inhibition of recombinant human full-length C-terminal FLAG/His-tagged HDAC1 (1 to 482 residues) expressed in baculovirus infected Sf9 insect cells to IC50 for inhibition of recombinant human full-length N-terminal GST-tagged HDAC6 (1 to 1215 residues) expressed in baculovirus infected Sf9 insect cells
[4] = system: MCF7; test: Cytotoxicity against human MCF7 cells assessed as reduction in cell viability measured after 72 hrs by MTT assay; format: functional, cell-based; conditions: MCF7, 72 h
[5] = system: Jurkat; test: Cytotoxicity against human Jurkat cells assessed as reduction in cell viability measured after 72 hrs by MTT assay; format: functional, cell-based
[6] = biological target: Histone deacetylase 1 (Homo sapiens, UniProt Q13547); test: Inhibition of recombinant human full-length C-terminal FLAG/His-tagged HDAC1 (1 to 482 residues) expressed in baculovirus infected Sf9 insect cells using RHKK(Ac)AMC as substrate preincubated for 5 to 10 mins followed by substrate addition and measured after 2 hrs by fluorescence assay
Chain of Histone deacetylase 1 (Q13547 whole entry, the tested form may be a part): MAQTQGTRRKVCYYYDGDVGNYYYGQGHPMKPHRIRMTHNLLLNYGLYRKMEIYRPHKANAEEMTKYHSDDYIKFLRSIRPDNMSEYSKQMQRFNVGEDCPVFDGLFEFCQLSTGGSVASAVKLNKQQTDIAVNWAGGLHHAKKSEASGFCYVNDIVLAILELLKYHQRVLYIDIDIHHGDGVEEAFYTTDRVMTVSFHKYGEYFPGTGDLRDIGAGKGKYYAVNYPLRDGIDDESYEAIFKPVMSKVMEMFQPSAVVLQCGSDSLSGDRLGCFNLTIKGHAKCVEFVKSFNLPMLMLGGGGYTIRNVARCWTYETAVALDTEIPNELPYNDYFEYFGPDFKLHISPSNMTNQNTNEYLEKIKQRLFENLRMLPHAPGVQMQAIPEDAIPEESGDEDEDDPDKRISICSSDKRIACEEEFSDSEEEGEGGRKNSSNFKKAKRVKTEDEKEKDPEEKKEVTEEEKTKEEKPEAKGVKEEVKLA

[7] = system: HCT-116; test: Cytotoxicity against human HCT-116 cells assessed as reduction in cell viability measured after 72 hrs by MTT assay; format: functional, cell-based; conditions: HCT-116, 72 h
[8] = system: NAMALVA; test: Cytotoxicity against human NAMALVA cells assessed as reduction in cell viability measured after 72 hrs by MTT assay; format: functional, cell-based

Row | IC50 [1] | inhibition [2] | IC50 [6] | Compound | Ratio IC50 [3] | IC50 [4] | IC50 [5] | IC50 [7] | IC50 [8]
1 | 0.0207 µM | 92% | 1.32 µM | O=C(Nc1ccc(Cl)cc1)Nc1ccc(C(=O)NO)cc1 | 64 | > 50 µM | 1.06 µM | > 50 µM | 0.87 µM
2 | 0.105 µM | 98% | 0.941 µM | O=C(CCc1ccc(NC(=O)Nc2ccc(Cl)cc2)cc1)NO | 9 | > 50 µM | 0.41 µM | 17.9 µM | 0.37 µM
